# TDP2 absorb = TDP2 (human) inhibition, absorbance primary screen; recombinant TDP2, T5PNP hydrolysis, p-nitrophenol absorbance 415 nm; inhibition, % at 12.8 µM; 370,000 tested, 0.34% active; AID 720702;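 active means inhibition above the mean of all tested compounds plus 3 SD, set per campaign, cut at about 25% in these data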;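 further: 0% = DMSO with enzyme and 100% = buffer with substrate but no TDP2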
#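 Assay system: Recombinant human TDP2 | Quantity: 120 nM TDP2 per well | Incubation: 2 h at 37 °C | Signal: Epi absorbance | Evaluation: Percent inhibition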
# TCR CD3 inh = inhibitors of human TCR-CD3 interaction; AID 651800; 360,000 tested, 0.37% active; TAMRA-labeled TCR probe fluorescence, biochemical; inhibition, % at 9.4 µM; in the data active means inhibition above about 19%;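 further: recombinant mutant TCR 2C K166C tagged with TAMRA read by polarization; 0% = receptor in buffer alone and 100% = receptor with positive control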
# SIAE inh = blocks human sialic acid acetylesterase; 370,000 tested, 0.69% active; SIAE FP-Rh probe binding, fluorescence polarization; Q9HAT2; inhibition, % at 9.66 µM;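 active means inhibition above a cutoff: mean of compounds within the control limits plus 3 SD of those, cut at about 17% in these data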;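 further: 0% = plate median of compound wells and 100% = probe without SIAE protein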
# ABHD4 inh = inhibitors of mouse ABHD4 | Q8VD66 | inhibition, % at 8.92 µM | 370,000 tested, 0.54% active | purified mABHD4, FP-Rh probe fluorescence polarization;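 active means inhibition exceeding the mean over every tested compound plus 3 SD, cut at about 30% in these data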;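 further: 0% = plate median of compound wells and 100% = S159A mutant with DMSO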
#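 Assay system: Wild-type mouse ABHD4 protein | Medium: HEPES pH 7.0 buffer, 150 mM NaCl, 0.01% Pluronic F-127 | Incubation: Enzyme–compound pre-incubation 45 min, then probe 60 min, both 25 °C | Technique: Fluorescence polarization with parallel and perpendicular emission, 525/598 nm | Evaluation: % inhibition of FP-Rh probe binding versus controls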
# HTRA1 inhibitor = HTRA1 (human) protease inhibition; AID 504803; Q92743; recombinant HTRA1, FP-rhodamine activity-based probe, fluorescence polarization; inhibition, % at 5.96 µM; 340,000 tested, 0.5% active; in the data active means inhibition above about 36%;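 further: 0% = enzyme with DMSO and 100% = wells lacking enzyme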
# Target sequence (Q92743 whole entry, looked up): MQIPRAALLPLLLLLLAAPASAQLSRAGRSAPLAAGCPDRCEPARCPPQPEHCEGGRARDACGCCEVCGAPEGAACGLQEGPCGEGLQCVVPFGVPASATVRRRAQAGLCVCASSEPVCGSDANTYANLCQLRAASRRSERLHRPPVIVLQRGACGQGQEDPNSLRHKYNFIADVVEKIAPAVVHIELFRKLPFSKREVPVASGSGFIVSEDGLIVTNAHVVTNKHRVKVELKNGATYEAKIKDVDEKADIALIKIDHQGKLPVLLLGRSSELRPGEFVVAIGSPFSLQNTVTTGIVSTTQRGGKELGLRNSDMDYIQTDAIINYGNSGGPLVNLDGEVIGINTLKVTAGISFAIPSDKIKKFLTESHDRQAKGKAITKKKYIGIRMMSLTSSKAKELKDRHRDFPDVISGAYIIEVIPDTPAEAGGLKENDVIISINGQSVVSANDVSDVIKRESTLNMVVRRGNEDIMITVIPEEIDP
# PAD4 FP inh = blocks human protein arginine deiminase 4; AID 485272; inhibition, % at 6.36 µM; 330,000 tested, 0.41% active; recombinant PAD4, RCA probe fluorescence polarization; Q9UM07;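 active means percent inhibition above a cutoff equal to the mean of all tested compounds plus 3 SD, cut at about 15% in these data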;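 further: 0% = PAD4 with RCA probe and DMSO and 100% = probe without PAD4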
# ABHD4 confirm = ABHD4 (mouse) inhibition, FP confirmation; shares compounds with ABHD4 inh; purified mABHD4, FP-Rh probe fluorescence polarization; inhibition, % at 8.92 µM; 1,800 tested, 55% active;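 active means mean inhibition across replicates above the hit cutoff set in the primary screen, cut at about 30% in these data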;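 further: 0% = wild-type ABHD4 with DMSO and 100% = catalytically dead S159A mutant with DMSO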
# Numbers without * were called inactive; x = not tested or not shown; ! = not confirmed by another sample. Most compounds without a hit are left out; they make up all but 2% or so of the library.
SMILES,TDP2 absorb,TCR CD3 inh,SIAE inh,ABHD4 inh,HTRA1 inhibitor,PAD4 FP inh,ABHD4 confirm
Cc1nn(-c2ccccc2)c(N2CCCC2)c1/C=N/NC(=S)Nc1ccccc1C(F)(F)F,-3,-2,6,54*,-2,3,57*
Cc1ccc(C(=O)N/C(=C\c2ccc(-c3ccccc3[N+](=O)[O-])o2)C(=O)NCCCN(C)C)cc1,18,0,10,-1,1,-11,x
N#C/C(=C\c1ccc(O)c(O)c1)C(=O)N1CCCC1,-9,8,11,22,10,-1,x
CCOc1ccc(N2C(=O)C(Cl)=C(Nc3ccccc3O)C2=O)cc1,0,-2,2,34*,-6,-4,19
CCCCCCN1CCN(C2CN(Cc3cn(CCCC(=O)OC)nn3)S(=O)(=O)C2)CC1 (centres undefined),-10,-1,-7,-7,x,x,x
COC(=O)[C@H](Cc1c[nH]c2ccccc12)NCc1cccc(B(O)O)c1,4,5,4,77*,2,x,62*
COC(=O)C1=C(C)N(Cc2ccc(C)cc2)C(=O)/C1=C\c1ccc(O)c(OC)c1,3,10,5,33*,1,-6,47*
Cn1ccnc1C(=O)O[C@@H]1CCC[C@@]2(C(=O)N(Cc3ccccc3)c3ccccc32)[C@H]1NC(=O)CCc1ccccc1,4,x,-5,-1,x,x,x
CCN(CC(=O)NCc1ccc(F)cc1)C(=O)c1cc2ccccc2o1,4,5,-2,-1,-6,-4,x
C/C(=N\Nc1nc2ccccc2s1)c1ccc(Br)s1,-9,4,5,33*,33,1,6
O=C(Nc1ccc(N2CCCC2)cc1)c1ccc(Cl)cc1Cl,-16,3,11,3,8,-3,x
COc1cccc(-c2nnn(CC(=O)N(C3CCCCC3)C3CCS(=O)(=O)C3)n2)c1 (centres undefined),-1,3,-3,2,-1,x,x
Cc1nc2c(ncn2-c2ccccc2)c(=O)n1NC(=O)CN1CCCCC1,8,-4,-3,-1,4,-4,x
COC(=O)C(c1ccccc1)C(CC(=O)c1ccccc1)c1ccccc1 (centres undefined),6,6,-1,0,-21,x,x
COc1ccc(CC(N)c2csc(NC(=O)Nc3ccc(OC)cc3)n2)cc1 (centres undefined),-8,-11,9,5,x,x,x
Cc1c(CCOC(=O)C2C3CC4CC(C3)CC2C4)sc[n+]1CC(=O)c1ccc(Br)cc1 (centres undefined),3,-5,-1,32*!,-68,-4,36*
O=c1c2ccccc2[nH]c2ccc(O)cc12,-16,11,11,41*,19,-2,26
O=C(NNC(=O)c1cccc2ccccc12)c1ccc(-c2ccccc2)cc1,-3,0,1,4,5,5,x
CC(=O)N=c1sc2nc3ccccc3nc2n1N(C(C)=O)C(C)=O,3,17,2,35*,5,-5,3
COc1ccc(CN(CCN2CCOCC2)C(=O)c2cc(F)ccc2C)cc1OC,7,x,5,1,x,x,x
O=C(NCC(=O)N1CCCC1)c1ccc(Br)cc1,10,-2,4,0,-2,-1,x
CCCCC(=O)NC(c1cccc([N+](=O)[O-])c1)c1ccc2cccnc2c1O (centres undefined),1,-2,6,-8,27,x,x
c1ccc2sc(NN=C3CCCCCC3)nc2c1,-2,-2,2,36*,12,3,30*
COc1ccccc1NS(=O)(=O)c1ccc(N/N=C/c2ccccc2OCC(=O)O)c([N+](=O)[O-])c1,-4,-4,-6,60*,25,0,61*
O=C(/C=C/c1ccccc1)c1ccc(NC2=NCCCS2)cc1,6,9,0,1,-19,-3,x
SMILES,TDP2 absorb,TCR CD3 inh,SIAE inh,ABHD4 inh,HTRA1 inhibitor,PAD4 FP inh,ABHD4 confirm
O=c1c2ccccc2sn1-c1ccc(S(=O)(=O)N2CCCCC2)cc1,-1,-2,4,-2,-1,6,x
O=C(O)c1[nH]c2ccccc2c1C(c1ccccc1)c1c(C(=O)O)[nH]c2ccccc12,-1,9,7,32*,10,0,38*
CC(C)C1Nc2ccc(C(=O)O)cc2C2C=CCC21 (centres undefined),14,0,3,45*,24,2,38*
O=C(O)c1cccc2c1-c1ccccc1/C2=N\Nc1ccccc1,14,7,2,38*,1,3,23
Cc1ccccc1-c1cnn(-c2cccc([N+](=O)[O-])c2)c1N,-17,4,0,5,-7,-1,x
O=S(=O)(Nc1cccc2c1ccc1cccn12)c1cccs1,6,1,10,34*,14,-4,8
CCOC(=O)c1c(-c2ccccc2)[nH]c2ccc(O)cc12,7,-6,5,31*,-9,-2,42*
C/C(=N\Nc1ccc(C(=O)O)cc1)c1ccc2c(c1)Nc1ccccc1S2,5,0,16,43*,35,0,77*
Cc1cc(=O)oc2c(O)c(O)ccc12,3,10,10,30*,13,x,1
O=C(O)CCC(=O)NNC(=O)c1ccc(-c2ccccc2)cc1,10,2,6,7,-4,1,x
CC1CCN(c2ccc(C(=O)O)cc2NS(=O)(=O)c2ccccc2)CC1,2,x,8,37*,x,x,39*
O=C(O)c1ccc(N2CCN(C(c3ccccc3)c3ccccc3)CC2)c([N+](=O)[O-])c1,0,-4,-2,32*,-4,7,47*
O=C(COc1ccccc1)N=C1SC2CS(=O)(=O)CC2N1c1ccc(F)cc1 (centres undefined),-3,4,4,34*,4,0,0
CC(=O)c1cccc(NC(=S)NC2CC2)c1,10,2,8,1,3,3,x
CCOC(=O)c1ccc(NC2=CC(=O)CC(c3ccco3)C2)cc1 (centres undefined),6,-3,7,7,-4,-3,x
COc1cccc(C(=O)Nc2nc(-c3ccc(S(=O)(=O)N4CCOCC4)cc3)cs2)c1,0,-1,-61,-13,-61,-1,x
O=C(O)c1cc(NN=C2c3ccccc3-c3ccccc32)ccc1Cl,-20,7,2,39*,-17,1,45*
N=C(N)SCc1cn(-c2ccccc2)nc1-c1ccc(Br)cc1,-8,4,-2,36*,-68,x,60*
COCCCNC(=O)C[C@H]1C[C@@]2(C(=O)OC)C(=C[C@H](C3CCCC3)O[C@@H]2C)N(CCC2=CCCCC2)C1=O,-1,x,7,5,x,x,x
CN(C)S(=O)(=O)c1cccc2c1C(=O)c1ccccc1C2=O,6,-5,1,0,-3,5,x
CCN(CC)S(=O)(=O)c1ccc(N/N=C/c2ccccc2OCC(=O)O)c([N+](=O)[O-])c1,-11,-1,4,35*,6,-3,44*
COC(=O)c1ccc(NCc2c(O)ccc(O)c2Br)cc1Cl,-22,-2,12,31*,-14,x,37*

# High-throughput results: PubChem, The Scripps Research Institute Molecular Screening Center
